Experimental findings from paper PMC2921709 (ChemMedChem, 2010) are described below.

Assay [1] has as its system HT-29. The assay can be described thus: MTT growth inhibition, HT-29 colon adenocarcinoma cells. It counts as cell-based, human. To be noted: read-out: GI50 HT-29. The essentials: (§1)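 Cells seeded at 8 × 10^3 per well in 96-well plates and held 18 h at 37 °C, 5% CO2. Medium then replaced with test compound in complete medium at various concentrations for 72 h continuous exposure. Viability read by MTT. GI50 is the concentration giving 50% proliferation inhibition, from dose–response curves; mean ± SE of ≥3 independent experiments. Media: leukemia lines in RPMI-1640; solid-tumour lines in DMEM with penicillin G 115 U mL−1, streptomycin and 10% FBS.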

Assay [2] relates to ARO. Description: MTT growth inhibition, ARO anaplastic thyroid cells. To be noted: read-out: GI50 ARO. The class given is cell-based, human. The method, boiled down: as §1
Assay [3] relates to Hep G2. Description: MTT growth inhibition, HepG2 hepatoma cells. To be noted: read-out: GI50 Hep G2. The class given is cell-based, human. The method, boiled down: as §1
Assay [4] concerns HeLa. Description: MTT growth inhibition, HeLa cervix carcinoma cells. It counts as cell-based, human. To be noted: read-out: GI50 HeLa. The essentials: as §1
Assay [5] has as its system HL-60. The assay can be described thus: MTT growth inhibition, HL-60 promyelocytic leukemia cells. The class given is cell-based, human. To be noted: read-out: GI50 HL-60. The method, boiled down:
as §1

Assay [6] relates to ML2. The assay can be described thus: MTT growth inhibition, ML-2 myeloid leukemia cells. To be noted: read-out: GI50 ML2. The class given is cell-based, human. The method, boiled down:
as §1

For assay [7], the system named is K562. The assay can be described thus: MTT growth inhibition, K562 chronic myelogenous leukemia cells. It counts as cell-based, human. To be noted: read-out: GI50 K562. The method, boiled down:
as §1

Assay [8] concerns panel of human tumor cell lines. Description: MTT growth inhibition, whole panel of human tumor cell lines. It counts as cell-based. To be noted: 72 h, read-out: GI50, all cell lines tested. The method, boiled down:
as §1

Assay [9] concerns IGROV. Description: MTT growth inhibition, IGROV ovarian cancer cells. The class given is cell-based, human. To be noted: read-out: GI50 IGROV; 72 h exposure, MTT; mean ± SE. The essentials:
as §1

The subject of assay [10] is MCF-7. Description: MTT growth inhibition, MCF-7 breast adenocarcinoma cells. It counts as cell-based, human. To be noted: read-out: GI50 MCF-7; 72 h exposure, MTT; mean ± SE. The essentials: as §1
Assay [11] concerns RS 4;11. The assay can be described thus: MTT growth inhibition, RS 4. The class given is cell-based, human. To be noted: read-out: GI50 RS 4;11; 72 h exposure, MTT; mean ± SE. The essentials:
as §1

In assay [12] the test system is Jurkat. Description: MTT growth inhibition, Jurkat T-leukemia cells. To be noted: read-out: GI50 Jurkat; 72 h exposure, MTT; mean ± SE. It counts as cell-based, human. The essentials:
as §1

The subject of assay [13] is Bovine brain tubulin. Description: Inhibition of tubulin polymerization. It counts as biochemical. To be noted: read-out: Tubulin Assembly IC50; tubulin 10 μM; 20 min incubation; ± SD.
Assay [14] has as its system Bovine brain tubulin (colchicine site). The assay can be described thus: Inhibition of [3H]colchicine binding to tubulin. To be noted: tubulin 1 μM, [3H]colchicine 5 μM.
The mark [15] stands for this setting: Homo sapiens, Thyroid cell, 72 h.

Like-named read-outs stand apart in the source and are kept apart here.

`O=c1c(-c2ccccc2)c[nH]c2ccc3[nH]ccc3c12` [Compound 33, 8-Phenyl-3H-pyrrolo[3,2-f]quinolin-9(6H)-one]: the GI50 (usually the concentration that inhibits growth by half) in assay [1] (Homo sapiens, HT-29, 72 h) was above 50 µM; in assay [2] (setting [15]) it was above 50 µM; in assay [3] (Homo sapiens, HepG2, 72 h), above 50 µM; in assay [4] (Homo sapiens, HeLa, 72 h), above 50 µM; in assay [5] (Homo sapiens, HL-60, 72 h), above 50 µM; in assay [6] (Homo sapiens, ML-2, 72 h), above 50 µM. Moreover, the GI50 was above 50 µM in assay [7] (Homo sapiens, K562, 72 h) and above 50 µM in assay [8].
As to `CCn1ccc2c3c(=O)c(-c4ccccc4)c[nH]c3ccc21` [Compound 34, 3-Ethyl-8-phenyl-3H-pyrrolo[3,2-f]quinolin-9(6H)-one], the concentration for 50% growth inhibition (GI50) in [1] (Homo sapiens, HT-29, 72 h) was above 50 µM; in [2] (setting [15]), above 50 µM; in assay [3] (Homo sapiens, HepG2, 72 h), above 50 µM; in [4] (Homo sapiens, HeLa, 72 h), above 50 µM; in assay [5] (Homo sapiens, HL-60, 72 h), above 50 µM; in [6] (Homo sapiens, ML-2, 72 h), above 50 µM. The concentration for 50% growth inhibition (GI50) in [7] (Homo sapiens, K562, 72 h) was above 50 µM; in assay [8], above 50 µM.
In the case of `O=c1c(-c2ccccc2)c[nH]c2ccc3c(ccn3CC3CC3)c12` [Compound 35], the GI50 was above 50 µM in [1] (72 h exposure, MTT, mean ± SE); above 50 µM in assay [2] (72 h exposure, MTT, mean ± SE); above 50 µM in assay [3] (72 h exposure, MTT, mean ± SE); above 50 µM in assay [4] (72 h exposure, MTT, mean ± SE); above 50 µM in [5] (72 h exposure, MTT, mean ± SE); above 50 µM in assay [6] (72 h exposure, MTT, mean ± SE). The GI50 in assay [7] (72 h exposure, MTT, mean ± SE) is above 50 µM.
For `CCn1ccc2c3c(=O)c(-c4cccc(OC)c4)c[nH]c3ccc21` [Compound 36, 3-Ethyl-8-(3-methoxyphenyl)-3H-pyrrolo[3,2-f]quinolin-9(6H)-one], the GI50 is above 50 µM in assay [1] (Homo sapiens, HT-29, 72 h); above 50 µM in [2] (setting [15]); above 50 µM in assay [3] (Homo sapiens, HepG2, 72 h); above 50 µM in assay [4] (Homo sapiens, HeLa, 72 h); above 50 µM in [5] (Homo sapiens, HL-60, 72 h); above 50 µM in assay [6] (Homo sapiens, ML-2, 72 h). Besides, the GI50 in assay [7] (Homo sapiens, K562, 72 h) was above 50 µM.
Take `CCn1ccc2c3c(=O)c(-c4ccc(Br)cc4)c[nH]c3ccc21` [Compound 37, 8-(4-Bromophenyl)-3-ethyl-3H-pyrrolo[3,2-f]quinolin-9(6H)-one]: the GI50 is above 50 µM in [1] (Homo sapiens, HT-29, 72 h); above 50 µM in [2] (setting [15]); above 50 µM in [3] (Homo sapiens, HepG2, 72 h); above 50 µM in assay [4] (Homo sapiens, HeLa, 72 h); above 50 µM in assay [5] (Homo sapiens, HL-60, 72 h); above 50 µM in [6] (Homo sapiens, ML-2, 72 h). Moreover, the GI50 in [7] (Homo sapiens, K562, 72 h) was above 50 µM.
As to `CCn1ccc2c3c(=O)cc(-c4ccccc4)[nH]c3ccc21` [Compound 38, 3-ethyl-7-PPyQ, reference compound], the GI50 in assay [1] (72 h exposure, MTT, mean ± SE) is 0.03 ± 0.01 µM; in [2] (72 h exposure, MTT, mean ± SE), 0.03 ± 0.01 µM; in assay [3] (72 h exposure, MTT, mean ± SE), 0.05 ± 0.01 µM; in [9] it was 0.06 ± 0.01 µM; in assay [10], 0.04 ± 0.01 µM; in assay [4] (72 h exposure, MTT, mean ± SE), 0.01 ± 0.008 µM. Besides, the GI50 amounted to 0.0005 ± 2e-05 µM in assay [5] (72 h exposure, MTT, mean ± SE); 0.001 ± 0.0003 µM in assay [6] (72 h exposure, MTT, mean ± SE); 0.001 ± 0.0001 µM in [7] (72 h exposure, MTT, mean ± SE); 0.002 ± 0.0003 µM in assay [11]; 0.0005 ± 2e-05 µM in assay [12]. Besides, the IC50 (commonly the concentration that gives 50% inhibition) in assay [13] is 0.57 ± 0.02 µM. In addition, the “Colchicine Binding Inhibition [%], 1 μM” value in [14] (compound 1 μM) is 34 ± 2%. In addition, the “Colchicine Binding Inhibition [%], 5 μM” value in [14] (compound 5 μM) stood at 73 ± 0.7%.
